System: not listed separately
Assay: Half-life of washout rate of radioactivity from the cerebellum.
Assay type: ADME, tissue-based
Settings: not given
Procedure, shortened: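 Rats received the 11C tracer by tail vein (3-30 MBq, 350-450 ng, buffered saline), 3 per time point. Cerebellar radioactivity (%ID/g) was followed over time after injection, and the half-life of its washout was derived from that time course.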

T1/2	SMILES
25.4 min	CN(C)Cc1ccccc1Sc1ccc(Cl)cc1N

System: not listed separately
Assay: Log P at pH 7.4
Assay type: physicochemical
Settings: buffer, read-out: logD
Procedure, shortened: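 Partition of the radiolabelled compound between 1-octanol and 0.02 M phosphate buffer at pH 7.4.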

logD	SMILES
3.55	CN(C)Cc1ccccc1Sc1ccc(Cl)cc1N

Species on record: Rattus norvegicus
Assay: Biodistribution of radioactivity in rat thalamus upon Tail-Vein injection of [11C]-labeled compound after 15 min
Assay type: ADME, organism-based
Settings: in vivo, iv, 0.25 h

ID/g	SMILES
1.54%	CN(C)Cc1ccccc1Sc1ccc(Cl)cc1N

Species on record: Rattus norvegicus
Assay: Biodistribution of radioactivity in rat thalamus upon Tail-Vein injection of [11C]-labeled compound after 30 min
Assay type: ADME, organism-based
Settings: in vivo, iv, 0.5 h

ID/g	SMILES
1.65%	CN(C)Cc1ccccc1Sc1ccc(Cl)cc1N

Species on record: Rattus norvegicus
Assay: Biodistribution of radioactivity in rat blood upon Tail-Vein injection of [11C]-labeled compound after 15 min
Assay type: ADME, organism-based
Settings: in vivo, iv, 0.25 h

ID/g	SMILES
0.28%	CN(C)Cc1ccccc1Sc1ccc(Cl)cc1N

Species on record: Rattus norvegicus
Assay: Biodistribution of radioactivity in rat blood upon Tail-Vein injection of [11C]-labeled compound after 30 min upon
Assay type: ADME, organism-based
Settings: in vivo, iv, 0.5 h

ID/g	SMILES
0.14%	CN(C)Cc1ccccc1Sc1ccc(Cl)cc1N

Species on record: Rattus norvegicus
Assay: Biodistribution of radioactivity in rat blood upon Tail-Vein injection of [11C]-labeled compound after 5 min
Assay type: ADME, organism-based
Settings: in vivo, iv

ID/g	SMILES
0.39%	CN(C)Cc1ccccc1Sc1ccc(Cl)cc1N

Species on record: Rattus norvegicus
Assay: Biodistribution of radioactivity in rat blood upon Tail-Vein injection of [11C]-labeled compound after 60 min
Assay type: ADME, organism-based
Settings: in vivo, iv, 1 h

ID/g	SMILES
0.08%	CN(C)Cc1ccccc1Sc1ccc(Cl)cc1N

Species on record: Rattus norvegicus
Assay: Biodistribution of radioactivity in rat cerebellum upon Tail-Vein injection of [11C]-labeled compound after 15 min
Assay type: ADME, organism-based
Settings: in vivo, iv, 0.25 h

ID/g	SMILES
0.75%	CN(C)Cc1ccccc1Sc1ccc(Cl)cc1N

Species on record: Rattus norvegicus
Assay: Biodistribution of radioactivity in rat cerebellum upon Tail-Vein injection of [11C]-labeled compound after 30 min
Assay type: ADME, organism-based
Settings: in vivo, iv, 0.5 h

ID/g	SMILES
0.47%	CN(C)Cc1ccccc1Sc1ccc(Cl)cc1N

Species on record: Rattus norvegicus
Assay: Biodistribution of radioactivity in rat cerebellum upon Tail-Vein injection of [11C]-labeled compound after 5 min
Assay type: ADME, organism-based
Settings: in vivo, iv

ID/g	SMILES
1.03%	CN(C)Cc1ccccc1Sc1ccc(Cl)cc1N

Species on record: Rattus norvegicus
Assay: Biodistribution of radioactivity in rat cerebellum upon Tail-Vein injection of [11C]-labeled compound after 60 min
Assay type: ADME, organism-based
Settings: in vivo, iv, 1 h

ID/g	SMILES
0.23%	CN(C)Cc1ccccc1Sc1ccc(Cl)cc1N

Species on record: Rattus norvegicus
Assay: Biodistribution of radioactivity in rat cortex upon Tail-Vein injection of [11C]-labeled compound after 15 min
Assay type: ADME, organism-based
Settings: in vivo, iv, 0.25 h

ID/g	SMILES
1.33%	CN(C)Cc1ccccc1Sc1ccc(Cl)cc1N

Species on record: Rattus norvegicus
Assay: Biodistribution of radioactivity in rat cortex upon Tail-Vein injection of [11C]-labeled compound after 30 min
Assay type: ADME, organism-based
Settings: in vivo, iv, 0.5 h

ID/g	SMILES
1.14%	CN(C)Cc1ccccc1Sc1ccc(Cl)cc1N

Species on record: Rattus norvegicus
Assay: Biodistribution of radioactivity in rat thalamus upon Tail-Vein injection of [11C]-labeled compound after 5 min
Assay type: ADME, organism-based
Settings: in vivo, iv

ID/g	SMILES
1.43%	CN(C)Cc1ccccc1Sc1ccc(Cl)cc1N

Species on record: Rattus norvegicus
Assay: Biodistribution of radioactivity in rat cortex upon Tail-Vein injection of [11C]-labeled compound after 5 min
Assay type: ADME, organism-based
Settings: in vivo, iv

ID/g	SMILES
1.39%	CN(C)Cc1ccccc1Sc1ccc(Cl)cc1N

Species on record: Rattus norvegicus
Assay: Biodistribution of radioactivity in rat cortex upon Tail-Vein injection of [11C]-labeled compound after 60 min
Assay type: ADME, organism-based
Settings: in vivo, iv, 1 h

ID/g	SMILES
0.73%	CN(C)Cc1ccccc1Sc1ccc(Cl)cc1N

Species on record: Rattus norvegicus
Assay: Biodistribution of radioactivity in rat hippocampus upon Tail-Vein injection of [11C]-labeled compound after 15 min
Assay type: ADME, organism-based
Settings: in vivo, iv, 0.25 h

ID/g	SMILES
1.12%	CN(C)Cc1ccccc1Sc1ccc(Cl)cc1N

Species on record: Rattus norvegicus
Assay: Biodistribution of radioactivity in rat hippocampus upon Tail-Vein injection of [11C]-labeled compound after 30 min
Assay type: ADME, organism-based
Settings: in vivo, iv, 0.5 h

ID/g	SMILES
1.04%	CN(C)Cc1ccccc1Sc1ccc(Cl)cc1N

Species on record: Rattus norvegicus
Assay: Biodistribution of radioactivity in rat hippocampus upon Tail-Vein injection of [11C]-labeled compound after 5 min
Assay type: ADME, organism-based
Settings: in vivo, iv

ID/g	SMILES
1.06%	CN(C)Cc1ccccc1Sc1ccc(Cl)cc1N

Species on record: Rattus norvegicus
Assay: Biodistribution of radioactivity in rat hippocampus upon Tail-Vein injection of [11C]-labeled compound after 60 min
Assay type: ADME, organism-based
Settings: in vivo, iv, 1 h

ID/g	SMILES
0.74%	CN(C)Cc1ccccc1Sc1ccc(Cl)cc1N

Species on record: Rattus norvegicus
Assay: Biodistribution of radioactivity in rat hypothalamus upon Tail-Vein injection of [11C]-labeled compound after 15 min
Assay type: ADME, organism-based
Settings: in vivo, iv, 0.25 h

ID/g	SMILES
1.48%	CN(C)Cc1ccccc1Sc1ccc(Cl)cc1N

Species on record: Rattus norvegicus
Assay: Biodistribution of radioactivity in rat hypothalamus upon Tail-Vein injection of [11C]-labeled compound after 30 min
Assay type: ADME, organism-based
Settings: in vivo, iv, 0.5 h

ID/g	SMILES
1.47%	CN(C)Cc1ccccc1Sc1ccc(Cl)cc1N

Species on record: Rattus norvegicus
Assay: Biodistribution of radioactivity in rat hypothalamus upon Tail-Vein injection of [11C]-labeled compound after 5 min
Assay type: ADME, organism-based
Settings: in vivo, iv

ID/g	SMILES
1.36%	CN(C)Cc1ccccc1Sc1ccc(Cl)cc1N

Species on record: Rattus norvegicus
Assay: Biodistribution of radioactivity in rat hypothalamus upon Tail-Vein injection of [11C]-labeled compound after 60 min
Assay type: ADME, organism-based
Settings: in vivo, iv, 1 h

ID/g	SMILES
1.19%	CN(C)Cc1ccccc1Sc1ccc(Cl)cc1N

Species on record: Rattus norvegicus
Assay: Biodistribution of radioactivity in rat striatum upon Tail-Vein injection of [11C]-labeled compound after 15 min
Assay type: ADME, organism-based
Settings: in vivo, iv, 0.25 h

ID/g	SMILES
1.34%	CN(C)Cc1ccccc1Sc1ccc(Cl)cc1N

Species on record: Rattus norvegicus
Assay: Biodistribution of radioactivity in rat striatum upon Tail-Vein injection of [11C]-labeled compound after 30 min
Assay type: ADME, organism-based
Settings: in vivo, iv, 0.5 h

ID/g	SMILES
1.17%	CN(C)Cc1ccccc1Sc1ccc(Cl)cc1N

Species on record: Rattus norvegicus
Assay: Biodistribution of radioactivity in rat striatum upon Tail-Vein injection of [11C]-labeled compound after 5 min
Assay type: ADME, organism-based
Settings: in vivo, iv

ID/g	SMILES
1.36%	CN(C)Cc1ccccc1Sc1ccc(Cl)cc1N

Species on record: Rattus norvegicus
Assay: Biodistribution of radioactivity in rat striatum upon Tail-Vein injection of [11C]-labeled compound after 60 min
Assay type: ADME, organism-based
Settings: in vivo, iv, 1 h

ID/g	SMILES
0.79%	CN(C)Cc1ccccc1Sc1ccc(Cl)cc1N

Biological target: Sodium-dependent noradrenaline transporter (Homo sapiens, UniProt P23975)
Sequence (P23975 whole entry): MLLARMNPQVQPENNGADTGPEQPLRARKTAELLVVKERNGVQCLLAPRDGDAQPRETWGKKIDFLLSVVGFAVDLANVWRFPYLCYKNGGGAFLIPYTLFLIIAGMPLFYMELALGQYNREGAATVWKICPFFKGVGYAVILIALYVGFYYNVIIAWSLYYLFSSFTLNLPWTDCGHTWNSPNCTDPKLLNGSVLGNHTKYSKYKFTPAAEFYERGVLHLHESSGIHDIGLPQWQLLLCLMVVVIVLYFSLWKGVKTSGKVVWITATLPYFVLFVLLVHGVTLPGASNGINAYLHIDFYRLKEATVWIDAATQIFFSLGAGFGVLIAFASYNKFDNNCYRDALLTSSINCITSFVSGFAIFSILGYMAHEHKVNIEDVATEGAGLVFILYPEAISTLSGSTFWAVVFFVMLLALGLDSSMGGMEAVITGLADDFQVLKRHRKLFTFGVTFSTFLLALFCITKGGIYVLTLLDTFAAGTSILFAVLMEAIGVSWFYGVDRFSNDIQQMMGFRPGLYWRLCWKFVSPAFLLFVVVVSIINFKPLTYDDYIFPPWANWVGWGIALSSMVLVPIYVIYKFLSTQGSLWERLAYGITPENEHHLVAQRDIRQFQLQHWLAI
Assay: In vitro binding affinity on cloned Norepinephrine transporter
Settings: not given
Procedure, shortened: (§1)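 Competition binding in triplicate on membranes from cloned human transporters. Buffer 50 mM Tris-Cl pH 7.4 with 150 mM NaCl/5 mM KCl (SERT, NET) or 100 mM NaCl (DAT). Incubated 40 min at 37 °C, then filtered on PEI-soaked GF/B filters. Nonspecific binding set with duloxetine 1 µM (SERT), desipramine 10 µM (NET) or nomifensine 10 µM (DAT). IC50 from nonlinear fit; Ki by Cheng-Prusoff.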

Ki	SMILES
0.23 µM	CN(C)Cc1ccccc1Sc1ccc(Cl)cc1N

Biological target: Sodium-dependent serotonin transporter (Homo sapiens, UniProt P31645)
Sequence (P31645 whole entry): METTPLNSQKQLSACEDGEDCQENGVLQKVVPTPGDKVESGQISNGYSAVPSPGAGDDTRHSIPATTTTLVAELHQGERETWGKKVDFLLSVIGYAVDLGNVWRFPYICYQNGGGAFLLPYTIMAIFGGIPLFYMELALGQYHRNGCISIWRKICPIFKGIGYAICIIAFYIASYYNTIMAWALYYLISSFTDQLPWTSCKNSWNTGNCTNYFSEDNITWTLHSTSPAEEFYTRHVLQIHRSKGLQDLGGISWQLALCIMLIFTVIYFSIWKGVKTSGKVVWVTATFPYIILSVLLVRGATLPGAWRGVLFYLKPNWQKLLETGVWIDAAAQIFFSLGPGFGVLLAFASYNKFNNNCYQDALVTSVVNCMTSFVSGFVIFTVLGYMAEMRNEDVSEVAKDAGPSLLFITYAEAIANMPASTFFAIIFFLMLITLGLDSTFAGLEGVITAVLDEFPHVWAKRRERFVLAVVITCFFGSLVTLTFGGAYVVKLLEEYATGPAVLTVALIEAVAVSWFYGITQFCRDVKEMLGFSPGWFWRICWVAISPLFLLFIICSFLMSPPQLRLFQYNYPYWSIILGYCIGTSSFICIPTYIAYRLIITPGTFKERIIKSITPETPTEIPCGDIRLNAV
Assay: In vitro binding affinity on cloned Serotonin transporter
Settings: not given
Procedure, shortened: as §1, with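 “transporters. Radioligands: SERT [3H]paroxetine 0.2 nM with 10.3 µg protein, NET [3H]nisoxetine 1.0 nM with 16.9 µg, DAT [3H]WIN 35,428 1.0 nM with 6.2 µg.” for “transporters.”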

Ki	SMILES
0.00027 µM	CN(C)Cc1ccccc1Sc1ccc(Cl)cc1N

Species on record: Rattus norvegicus
Assay: Biodistribution of radioactivity in rat thalamus upon Tail-Vein injection of [11C]-labeled compound after 60 min
Assay type: ADME, organism-based
Settings: in vivo, iv, 1 h

ID/g	SMILES
1.24%	CN(C)Cc1ccccc1Sc1ccc(Cl)cc1N

Biological target: Sodium-dependent dopamine transporter (Homo sapiens, UniProt Q01959)
Sequence (Q01959 whole entry): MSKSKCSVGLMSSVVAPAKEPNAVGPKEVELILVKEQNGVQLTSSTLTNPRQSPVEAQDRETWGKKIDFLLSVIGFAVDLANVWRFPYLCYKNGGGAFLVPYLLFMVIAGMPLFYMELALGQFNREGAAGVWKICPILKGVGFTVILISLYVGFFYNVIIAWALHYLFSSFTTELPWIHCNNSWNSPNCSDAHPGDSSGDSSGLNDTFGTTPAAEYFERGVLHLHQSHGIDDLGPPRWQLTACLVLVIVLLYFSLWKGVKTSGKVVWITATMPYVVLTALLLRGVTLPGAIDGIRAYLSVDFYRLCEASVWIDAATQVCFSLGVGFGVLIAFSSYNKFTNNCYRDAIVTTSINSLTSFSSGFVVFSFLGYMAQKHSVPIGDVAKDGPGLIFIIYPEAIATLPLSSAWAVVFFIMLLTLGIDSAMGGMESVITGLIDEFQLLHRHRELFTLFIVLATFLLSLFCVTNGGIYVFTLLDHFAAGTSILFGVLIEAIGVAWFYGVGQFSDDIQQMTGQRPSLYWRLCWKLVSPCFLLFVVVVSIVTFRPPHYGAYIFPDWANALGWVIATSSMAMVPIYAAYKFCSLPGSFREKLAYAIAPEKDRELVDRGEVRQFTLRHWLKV
Assay: In vitro binding affinity on cloned Dopamine transporter
Settings: not given
Procedure, shortened: as §1, with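 “transporters. Radioligands: SERT [3H]paroxetine 0.2 nM with 10.3 µg protein, NET [3H]nisoxetine 1.0 nM with 16.9 µg, DAT [3H]WIN 35,428 1.0 nM with 6.2 µg.” for “transporters.”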

Ki	SMILES
0.115 µM	CN(C)Cc1ccccc1Sc1ccc(Cl)cc1N
